Data as given in ChEMBL document CHEMBL1133479 (J Med Chem, 2000).

Tests used:
[1] = biological target: T1, Melatonin receptor type 1B (Homo sapiens, UniProt P49286); experiment: Binding affinity for melatonin receptor type 1B, expressed in HEK293 cells (2-[125I]iodomelatonin is used as radioligand); assay type: cell-based
T1 sequence (P49286 whole entry): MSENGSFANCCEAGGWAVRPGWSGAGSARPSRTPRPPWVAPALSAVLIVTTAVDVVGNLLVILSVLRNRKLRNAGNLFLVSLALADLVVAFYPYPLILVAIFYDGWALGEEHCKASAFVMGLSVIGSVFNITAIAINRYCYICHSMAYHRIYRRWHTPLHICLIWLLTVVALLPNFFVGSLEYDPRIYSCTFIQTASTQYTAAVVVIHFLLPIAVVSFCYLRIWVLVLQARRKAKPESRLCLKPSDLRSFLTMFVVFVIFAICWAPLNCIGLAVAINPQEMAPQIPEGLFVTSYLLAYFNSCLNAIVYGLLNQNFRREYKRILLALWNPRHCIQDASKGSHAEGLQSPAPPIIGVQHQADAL

[2] = biological target: Melatonin receptor type 1A (Homo sapiens, UniProt P48039); experiment: Binding affinity for human melatonin receptor type 1A, expressed in HEK293 cells (2-[125I]iodomelatonin is used as radioligand); assay type: cell-based
[3] = Melanophore aggregation of the dermal melanocytes of Xenopus laevis tadpoles; assay type: functional
Melatonin receptor = Melatonin receptor (Gallus gallus, UniProt P49288+P51050+P49285); experiment: Binding affinity is evaluated for chicken brain melatonin receptor using 2-[125I]iodomelatonin as radioligand
[4] = Percentage of maximum effect observed with regard to that of melatonin (100%); assay type: functional
Procedure, shortened: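 Tadpole skin-lightening assay (melanophore index, 5 concentrations, 15 min exposure).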

[5] = Melanophore aggregation of the dermal melanocytes of Xenopus laevis tadpoles with regard to melatonin (=1); assay type: functional
[6] = compound is evaluated for melanophore aggregation of the dermal melanocytes of Xenopus laevis tadpoles with regard to melatonin (=1); assay type: functional

Melatonin receptor type 1A, sequence (P48039 whole entry): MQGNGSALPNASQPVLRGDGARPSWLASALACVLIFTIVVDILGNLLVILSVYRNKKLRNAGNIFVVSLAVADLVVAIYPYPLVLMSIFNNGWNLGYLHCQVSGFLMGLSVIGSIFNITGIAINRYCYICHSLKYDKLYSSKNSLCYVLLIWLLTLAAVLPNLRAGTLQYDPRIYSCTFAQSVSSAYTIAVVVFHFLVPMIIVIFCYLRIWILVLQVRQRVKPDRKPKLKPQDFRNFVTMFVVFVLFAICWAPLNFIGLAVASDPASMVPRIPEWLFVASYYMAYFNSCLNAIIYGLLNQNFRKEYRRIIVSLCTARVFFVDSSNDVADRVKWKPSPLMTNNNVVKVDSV

Structure (SMILES) | Ki [1] | Ki [2] | EC50 [3] | Ki (Melatonin receptor) | Effect [4] | Potency [5] | Potency [6]
CC(=O)NCC1Cc2cccc3cccc1c23 (configuration not stated) | 0.51 nM | 4.24 nM | > 1000 nM | 36.1 nM | < 50% | – | –
COc1ccc2ccc(OC)c3c2c1CCC3CCNC(=O)C1CC1 (configuration not stated) | 1.59 nM | 0.66 nM | – | 11.2 nM | – | – | –
CCCC(=O)NCC1CCc2cccc3ccc(OC)c1c23 (configuration not stated) | 0.069 nM | 0.008 nM | 0.08 nM | 0.02 nM | – | 84.8 | –
CCCC(=O)NCC1CCc2cccc3cccc1c23 (configuration not stated) | 0.18 nM | – | – | 3.2 nM | – | – | –
CCC(=O)NCC1Cc2cccc3ccc(OC)c1c23 (configuration not stated) | 0.085 nM | 0.1 nM | – | 0.9 nM | – | – | –
COc1ccc2cccc3c2c1CCC3CNC(=O)C1CC1 (configuration not stated) | 0.79 nM | 0.95 nM | – | 4.6 nM | – | – | –
COc1ccc2cccc3c2c1C(CNC(=O)C1CC1)C3 (configuration not stated) | 0.31 nM | 1.32 nM | – | 3.8 nM | – | – | –
CCC(=O)NCC1CCc2c(OC)ccc3ccc(OC)c1c23 (configuration not stated) | 0.153 nM | 0.012 nM | – | 0.011 nM | – | – | –
CC(=O)NCC1CCc2cccc3cccc1c23 (configuration not stated) | 0.22 nM | 1.2 nM | – | 5.5 nM | – | – | –
COc1ccc2cccc3c2c1CCC3CNC(C)=O (configuration not stated) | 0.41 nM | 0.8 nM | 57.8 nM | 0.9 nM | – | 0.11 | –
CCCC(=O)NCCC1Cc2cccc3cccc1c23 (configuration not stated) | 1.86 nM | 6.41 nM | – | 73.7 nM | – | – | –
COc1ccc2ccc(OC)c3c2c1CCC3CCNC(C)=O (configuration not stated) | 0.55 nM | 0.2 nM | 2.65 nM | 3.6 nM | – | 2.5 | –
CCCC(=O)NCC1CCc2c(OC)ccc3ccc(OC)c1c23 (single isomer, unassigned; (-)) | – | – | – | 0.034 nM | – | – | –
CCCC(=O)NCC1CCc2c(OC)ccc3cccc1c23 (stereo in doubt; 13c (+)) | 4.07 nM | 2.9 nM | – | 21.7 nM | – | – | –
CCCC(=O)NCC1Cc2cccc3ccc(OC)c1c23 (single isomer, unassigned; (+)) | 7.4 nM | 3.9 nM | – | 4.3 nM | – | – | –
CCC(=O)NCCC1Cc2cccc3cccc1c23 (configuration not stated) | 1.86 nM | 4.34 nM | – | 101.8 nM | – | – | –
CCC(=O)NCCC1Cc2cccc3ccc(OC)c1c23 (configuration not stated) | 0.24 nM | 0.22 nM | – | 4.75 nM | – | – | –
CCC(=O)NCC1CCc2c(OC)ccc3cccc1c23 (configuration not stated) | 0.13 nM | 0.19 nM | – | 0.7 nM | – | – | –
CCCC(=O)NCCC1CCc2cccc3ccc(OC)c1c23 (configuration not stated) | – | – | – | 0.43 nM | – | – | –
COc1ccc2cccc3c2c1CCC3CCNC(C)=O (configuration not stated) | 11.8 nM | 8.9 nM | > 1000 nM | 145 nM | 50% | – | –
COc1ccc2cccc(CCNC(C)=O)c2c1 [AGOMELATINE] | – | – | 0.53 nM | – | – | 0.8 | –
CCCC(=O)NCC1Cc2cccc3cccc1c23 (configuration not stated) | 0.093 nM | 0.79 nM | 26 nM | 4.3 nM | < 50% | – | –
CCC(=O)NCCC1CCc2c(OC)ccc3cccc1c23 (configuration not stated) | 4.03 nM | 2.08 nM | – | 31.7 nM | – | – | –

Structure (SMILES) | Ki [1] | Ki [2] | EC50 [3] | Ki (Melatonin receptor) | Effect [4] | Potency [5] | Potency [6]
CCC(=O)NCCC1CCc2c(OC)ccc3ccc(OC)c1c23 (configuration not stated) | 0.55 nM | 0.07 nM | – | 0.8 nM | – | – | –
COc1ccc2cccc3c2c1CCC3CCNC(=O)C1CC1 (configuration not stated) | 13.2 nM | 1.89 nM | – | 43.4 nM | – | – | –
CCC(=O)NCC1Cc2cccc3cccc1c23 (configuration not stated) | 0.22 nM | 2.65 nM | – | 14.3 nM | – | – | –
COc1ccc2ccc(OC)c3c2c1CCC3CNC(C)=O (configuration not stated) | 0.145 nM | 0.015 nM | 0.025 nM | 0.054 nM | – | 271.6 | –
CCCC(=O)NCCC1CCc2c(OC)ccc3cccc1c23 (configuration not stated) | – | – | – | 28.1 nM | – | – | –
COc1ccc2cccc3c2c1C(CNC(C)=O)CC3 (configuration not stated) | 0.094 nM | 0.01 nM | 0.1 nM | 0.04 nM | – | 67.9 | –
O=C(NCC1Cc2cccc3cccc1c23)C1CC1 (configuration not stated) | 0.57 nM | 1.06 nM | – | 40.5 nM | – | – | –
CCCC(=O)NCC1Cc2cccc3ccc(OC)c1c23 (single isomer, unassigned; (-)) | 0.034 nM | 0.03 nM | – | 0.15 nM | – | – | –
O=C(NCCC1Cc2cccc3cccc1c23)C1CC1 (configuration not stated) | 16.2 nM | 6.48 nM | – | 399 nM | – | – | –
COc1ccc2cccc3c2c1C(CNC(C)=O)C3 (configuration not stated) | 0.12 nM | 0.12 nM | 5.08 nM | 2.95 nM | – | 1.33 | –
CCCC(=O)NCC1CCc2c(OC)ccc3ccc(OC)c1c23 (stereo in doubt; 15c) | 0.1 nM | 0.016 nM | 0.004 nM | 0.07 nM | – | 1697 | –
COc1ccc2ccc(OC)c3c2c1CCC3CNC(=O)C1CC1 (configuration not stated) | 0.26 nM | 0.026 nM | – | 0.13 nM | – | – | –
CCCC(=O)NCC1CCc2c(OC)ccc3cccc1c23 (stereo in doubt; 13c) | 0.11 nM | 0.45 nM | 1.61 nM | 0.36 nM | – | – | 13.3
CCCC(=O)NCC1CCc2c(OC)ccc3cccc1c23 (single isomer, unassigned; (-)) | 0.068 nM | 0.11 nM | – | 0.8 nM | – | – | –
CCCC(=O)NCC1CCc2c(OC)ccc3ccc(OC)c1c23 (single isomer, unassigned; (+)) | – | – | – | 0.31 nM | – | – | –
COc1ccc2cccc3c2c1C(CCNC(C)=O)C3 (configuration not stated) | 0.59 nM | 0.41 nM | > 1000 nM | 2.7 nM | 50% | – | –
CCCC(=O)NCCC1Cc2cccc3ccc(OC)c1c23 (configuration not stated) | 0.34 nM | 0.37 nM | – | 2.4 nM | – | – | –
CCCC(=O)NCC1Cc2cccc3ccc(OC)c1c23 (stereo in doubt; 20c) | 0.35 nM | 0.37 nM | 0.46 nM | 0.16 nM | – | 14.7 | –
COc1ccc2cccc3c2c1C(CCNC(=O)C1CC1)C3 (configuration not stated) | 41.8 nM | 10 nM | – | 97.1 nM | – | – | –
CC(=O)NCCC1Cc2cccc3cccc1c23 (configuration not stated) | 3.83 nM | 6.5 nM | > 1000 nM | 123.3 nM | < 50% | – | –
COc1ccc2cccc3c2c1C(CCNC(C)=O)CC3 (configuration not stated) | 0.39 nM | 0.1 nM | 428 nM | 24.4 nM | – | 0.007 | –
CCCC(=O)NCCC1CCc2c(OC)ccc3ccc(OC)c1c23 (configuration not stated) | 0.19 nM | 0.057 nM | 0.18 nM | 0.14 nM | – | 37.7 | –
